Fewer inactive variants are shown than the library holds.
B1: tRNA (parent)
chain: GUUCCGUUGGCGUAAUGGUAACGCGUCUCCCUCCUAAGGAGAAGACUGCGGGUUCGAGUCCCGUACGGAACG

Variants of: B1
Assay: yeast fitness relative to wild type (ratio to wild type); higher = fitter; tRNA-Arg(CCU), competitive growth, 37 C, YPD
In short: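 Amplicons of the tRNA-Arg(CCU) gene were sequenced, 100-nucleotide paired-end, from the start population and from each end population of a pooled yeast competition. The competition, in six parallel replicates, lasted 24 hours in YPD at 37°C. Fitness relative to wild type was calculated from changes in genotype frequencies. Genotypes had to have ≥ 100 starting reads, and estimates < 0.5 were set to 0.5.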

Variant | yeast fitness
GUUCCGUUGGCGUAAUGGUAACGCGUCUCCCUCCUAAGGAGAAGACUGGGGGUUCGAGUCCCGUAUGGAACG | 0.781
GUUCCGUUGGCGUAAUGGUAACGCGUCUCCCUCCUAAGGAGAAGACUGGAGGUUCGAGUCCCGUACGGAACG | 0.667
GUUCCGUUGGCGUAAUGGUAACGCGUCUCCCUCCUAAGGAGAAGACUGGAGGUUCGCGUCCCGUACGGAACG | ≤ 0.5
GUUCCGUUGGCGUAAUGGUAACGCGUCUCCCUCCUAAGGAGAAGACUGGAGGUUCGAGGCCCGUACGGAACG | ≤ 0.5
GUUCCGUUGGCGUAAUGGUAACGCGUCUCCCUCCUAAGGAGAAGACUGGCGGUUCGAGUCCCGUACGGAACG | 0.613
GUUCCGUUGGCGUAAUGGUAACGCGUCUCCCUCCUAAGGAGAAGACUGGGGAUUCGAGUCCCGUACGGAACG | 0.898
GUUCCGUUGGCGUAAUGGUAACGCGUCUCCCUCCUAAGGAGAAGACUGGGGAUUCGAGUCCCGUACGGUACG | 0.542
GUUCCGUUGGCGUAAUGGUAACGCGUCUCCCUCCUAAGGAGAAGACUGGGGGUUCAAGUCCCGUACGGAACG | 0.838
GUUCCGUUGGCGUAAUGGUAACGCGUCUCCCUCCUAAGGAGAAGACUGGGGGUUCAAGUCCCGUCCGGAACG | 0.543
GUUCCGUUGGCGUAAUGGUAACGCGUCUCCCUCCUAAGGAGAAGACUGGGGGUUCCAGUCCCGUACGGAUCG | 0.55
GUUCCGUUGGCGUAAUGGUAACGCGUCUCCCUCCUAAGGAGAAGACUGGGGGUUCGAGUCCCAUACGGAACG | 0.86
GUUCCGUUGGCGUAAUGGUAACGCGUCUCCCUCCUAAGGAGAAGACUGGGGGUUCGAGUCCCAUAUGGAACG | 0.524
GUUCCGUUGGCGUAAUGGUAACGCGUCUCCCUCCUAAGGAGAAGACUGGGGGUUCGAGUCCCCUACGGAACG | 0.967
GUUCCGUUGGCGUAAUGGUAACGCGUCUCCCUCCUAAGGAGAAGACUGGGGGUUCGAGUCCCGUACCGAACG | 0.84
GUUCCGUUGGCGUAAUGGUAACGCGUCUCCCUCCUAAGGAGAAGACUGGGGGUUCGAGUCCCGUACGAAACG | 0.953
GUUCCGUUGGCGUAAUGGUAACGCGUCUCCCUCCUAAGGAGAAGACUGGGGGUUCGAGUCCCGUACGCAACG | 0.704
GUUCCGUUGGCGUAAUGGUAACGCGUCUCCCUCCUAAGGAGAAGACUGGGGGAUCGAGUCCCGUACGGAACG | 0.627
GUUCCGUUGGCGUAAUGGUAACGCGUCUCCCUCCUAAGGAGAAGACUGGGGGCUAGAGUCCCAUACGGAACG | ≤ 0.5
GUUCCGUUGGCGUAAUGGUAACGCGUCUCCCUCCUAAGGAGAAGACUGGGGGUACGAGUCCCGUACGGAACG | 0.637
GUUCCGUUGGCGUAAUGGUAACGCGUCUCCCUCCUAAGGAGAAGACUGGGGGUACGAGUCCCGUACGUUACG | 0.566
GUUCCGUUGGCGUAAUGGUAACGCGUCUCCCUCCUAAGGAGAAGACUGGGGGUGCGAGUCCCGUACGGAACG | 0.625
GUUCCGUUGGCGUAAUGGUAACGCGUCUCCCUCCUAAGGAGAAGACUGGGGGUGCGAGUCCCGUACGGUACG | ≤ 0.5
GUUCCGUUGGCGUAAUGGUAACGCGUCUCCCUCCUAAGGAGAAGACUGGGGGUUCGAGACCCGUACGGAACG | 0.785
GUUCCGUUGGCGUAAUGGUAACGCGUCUCCCUCCUAAGGAGAAGACUGGGGGUUCGAGCCCCGUACGGAACG | 0.761
GUUCCGUUGGCGUAAUGGUAACGCGUCUCCCUCCUAAGGAGAAGACUGUGGGUUCGAGUCCCGUACGGAACG | 0.995

Variant | yeast fitness
GUUCCGUUGGCGUAAUGGUAACGCGUCUCCCUCCUAAGGAGAAGACUGUGGGUUCGCGUCCCGUACGGAACG | 0.78
GUUCCGUUGGCGUAAUGGUAACGCGUCUCCCUCCUAAGGAGAAGACUGUGGGUUCGUGUCCCGUACCGAACG | ≤ 0.5
GUUCCGUUGGCGUAAUGGUAACGCGUCUCCCUCCUAAGGAGAAGACUGUGGGUUCGAGUCCCGUGCGGAACG | 0.942
GUUCCGUUGGCGUAAUGGUAACGCGUCUCCCUCCUAAGGAGAAGACUGUGGGUUCGAGUCCCGUUCGGAUCG | 0.657
GUUCCGUUGGCGUAAUGGUAACGCGUCUCCCUCCUAAGGAGAAGACUGUGGGUUCGAGUCCCGUACGGCACG | 1.01
GUUCCGUUGGCGUAAUGGUAACGCGUCUCCCUCCUAAGGAGAAGACUGUGGGUUCGAGUCCCGUACGGUGCG | 0.687
GUUCCGUUGGCGUAAUGGUAACGCGUCUCCCUCCUAAGGAGAAGACUGUGGGUUCGAGUCCCGUACGGAUCG | 1
GUUCCGUUGGCGUAAUGGUAACGCGUCUCCCUCCUAAGGAGAAGACUGUGGGUUAGAGUCCUGUACGGAACG | 0.699
GUUCCGUUGGCGUAAUGGUAACGCGUCUCCCUCCUAAGGAGAAGACUGUGGGUUAGAGUCCCGUAUGGAACG | 0.514
GUUCCGUUGGCGUAAUGGUAACGCGUCUCCCUCCUAAGGAGAAGACUGUGGGUUUGAGUCUCGUACGGAACG | 0.559
GUUCCGUUGGCGUAAUGGUAACGCGUCUCCCUCCUAAGGAGAAGACUGUGGGUUUGAAUCCCGUACGGAACG | ≤ 0.5
GUUCCGUUGGCGUAAUGGUAACGCGUCUCCCUCCUAAGGAGAAGACUGUGGGUUCGAGUACCGUACGGAACG | 0.668
GUUCCGUUGGCGUAAUGGUAACGCGUCUCCCUCCUAAGGAGAAGACUGUGGGUUCGAGUGCCGUACGGAACG | 0.609
GUUCCGUUGGCGUAAUGGUAACGCGUCUCCCUCCUAAGGAGAAGACUGUGGGUUCGAGUCGCGUACGGAACG | 0.689
GUUCCGUUGGCGUAAUGGUAACGCGUCUCCCUCCUAAGGAGAAGACUGUGGGUUCGAGUCCAGUACGGAACG | 0.787
GUUCCGUUGGCGUAAUGGUAACGCGUCUCCCUCCUAAGGAGAAGACUGUGGGUUCGAGUCCGGUACGCAACG | 0.536
GUUCCGUUGGCGUAAUGGUAACGCGUCUCCCUCCUAAGGAGAAGACUGUGGGUUCGAGUCCUGUACGGAACG | 0.869
GUUCCGUUGGCGUAAUGGUAACGCGUCUCCCUCCUAAGGAGAAGACUGUGGGUUCGAGUCCUGUACGGUACG | 0.948
GUUCCGUUGGCGUAAUGGUAACGCGUCUCCCUCCUAAGGAGAAGACUGUGGGUUCGAGUCCUGUACAGAACG | 0.573
GUUCCGUUGGCGUAAUGGUAACGCGUCUCCCUCCUAAGGAGAAGACUGUGGGUUCGAGUCCCGUAAGGAACG | 0.815
GUUCCGUUGGCGUAAUGGUAACGCGUCUCCCUCCUAAGGAGAAGACUGUGGGUUCGAGUCCCGUAGGGAACG | 0.752
GUUCCGUUGGCGUAAUGGUAACGCGUCUCCCUCCUAAGGAGAAGACUGUGGGUUCGAGUCCCGUAUGGAACG | 0.968
GUUCCGUUGGCGUAAUGGUAACGCGUCUCCCUCCUAAGGAGAAGACUGUGAGUUCGAGUCCCGUACGGAACG | 0.737
GUUCCGUUGGCGUAAUGGUAACGCGUCUCCCUCCUAAGGAGAAGACUGUGAGUUCGAGUCCCGUACGGCACG | 0.61
GUUCCGUUGGCGUAAUGGUAACGCGUCUCCCUCCUAAGGAGAAGACUGUGCGUUCGAGUCCCGUACGGAACG | 0.756

Variant | yeast fitness
GUUCCGUUGGCGUAAUGGUAACGCGUCUCCCUCCUAAGGAGAAGACUGUGCGUUAGAGUCCCGUACGGAACG | 0.618
GUUCCGUUGGCGUAAUGGUAACGCGUCUCCCUCCUAAGGAGAAGACUGUGCGUUCGAGUCCCGUACGAAACG | ≤ 0.5
GUUCCGUUGGCGUAAUGGUAACGCGUCUCCCUCCUAAGGAGAAGACUGUGCGUUCGAGUCCCGCACGAAACG | ≤ 0.5
GUUCCGUUGGCGUAAUGGUAACGCGUCUCCCUCCUAAGGAGAAGACUGUGGCUUCGAGUCCCGUACGGAACG | 0.547
GUUCCGUUGGCGUAAUGGUAACGCGUCUCCCUCCUAAGGAGAAGACUGUGGCUUCGCGUCCCCUACGGAACG | ≤ 0.5
GUUCCGUUGGCGUAAUGGUAACGCGUCUCCCUCCUAAGGAGAAGACUGUGGGUUCAAGUCCCGUACGGAACG | 1.03
GUUCCGUUGGCGUAAUGGUAACGCGUCUCCCUCCUAAGGAGAAGACUGUGGGUUCCAGUCCCGUACGGAACG | 0.58
GUUCCGUUGGCGUAAUGGUAACGCGUCUCCCUCCUAAGGAGAAGACUGUGGGUUCCAGUCCCGUACGGACCG | ≤ 0.5
GUUCCGUUGGCGUAAUGGUAACGCGUCUCCCUCCUAAGGAGAAGACUGUGGGUUCUAGUCCCGUACGGAACG | 0.677
GUUCCGUUGGCGUAAUGGUAACGCGUCUCCCUCCUAAGGAGAAGACUGUGGGUUCGACUCCCGUACGGAACG | 1
GUUCCGUUGGCGUAAUGGUAACGCGUCUCCCUCCUAAGGAGAAGACUGUGGGUUCGAGUCCCCUACCGAACG | 0.53
GUUCCGUUGGCGUAAUGGUAACGCGUCUCCCUCCUAAGGAGAAGACUGUGGGUUCGAGUCCCGUACAGAACG | 0.879
GUUCCGUUGGCGUAAUGGUAACGCGUCUCCCUCCUAAGGAGAAGACUGUGGGUUCGAGUCCCGUACAGUACG | ≤ 0.5
GUUCCGUUGGCGUAAUGGUAACGCGUCUCCCUCCUAAGGAGAAGACUGUGGGUUCGAGUCCCGUACUGCACG | 0.542
GUUCCGUUGGCGUAAUGGUAACGCGUCUCCCUCCUAAGGAGAAGACUGUGGGUUCGAGUCCCGUACGCAACG | 0.801
GUUCCGUUGGCGUAAUGGUAACGCGUCUCCCUCCUAAGGAGAAGACUGUGGGUUCGAGUCCCGUACGCUACG | 0.569
GUUCCGUUGGCGUAAUGGUAACGCGUCUCCCUCCUAAGGAGAAGACUGUGGGAUCGAGUCCCGUAUGGAUCG | ≤ 0.5
GUUCCGUUGGCGUAAUGGUAACGCGUCUCCCUCCUAAGGAGAAGACUGUGGGCUCGAGUCCCGUACGGAACG | 0.691
GUUCCGUUGGCGUAAUGGUAACGCGUCUCCCUCCUAAGGAGAAGACUGUGGGUACGAGUCCCGUACGGAACG | 0.736
GUUCCGUUGGCGUAAUGGUAACGCGUCUCCCUCCUAAGGAGAAGACUGUGGGUCCGAGUCCCGUACGGAACG | 0.864
GUUCCGUUGGCGUAAUGGUAACGCGUCUCCCUCCUAAGGAGAAGACUGUGGGUCGGAGUCCCGUACGGAACG | 0.548
GUUCCGUUGGCGUAAUGGUAACGCGUCUCCCUCCUAAGGAGAAGACUGUGGGUCCGAGUCCCGUAGGGAACG | ≤ 0.5
GUUCCGUUGGCGUAAUGGUAACGCGUCUCCCUCCUAAGGAGAAGACUGUGGGUUCGAGACCCGUACGGAACG | 0.852
GUUCCGUUGGCGUAAUGGUAACGCGUCUCCCUCCUAAGGAGAAGACUGUGGGUUCGAGACCCGUUCGGAACG | ≤ 0.5
GUUCCGUUGGCGUAAUGGUAACGCGUCUCCCUCCUAAGGAGAAGACUGUGGGUUCGAGACACGUACGGAACG | ≤ 0.5

From the RNAGym collection of RNA variant scans (doi:10.1126/science.aae0568)
